Experiments:
Type in all cases: biochemical
IP3R3 = IP3R3 (Rattus norvegicus, UniProt Q63269); assay: Ca2+ release from stores of permeabilized DT40 cells
IP3R2 [1] = biological target: IP3R2 (Mus musculus, UniProt Q9Z329, G1969A/G1971A/G1974A); assay: Ca2+ release from stores of permeabilized DT40-ΔATPB cells
Procedure, shortened: (§1)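 DT40 cells lacking all endogenous IP3R genes were stably transfected with the IP3R construct and selected with G418 (2 mg/ml). Intracellular stores were loaded with Mag-fluo-4, and cells were permeabilized with saponin (10 μg/ml) at 20 °C in cytosol-like medium (free Ca²⁺ 220 nM, pH 7.0). After MgATP (1.5 mM) loading reached steady state, IP3 was added with thapsigargin (1 μM). Release was expressed as a fraction of ionomycin (1 μM) release.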

IP3R2 [2] = biological target: IP3R2 (Mus musculus, UniProt Q9Z329); assay: Ca2+ release from stores of permeabilized DT40 cells
Procedure, shortened: as §1

IP3R2 (Mus musculus, UniProt Q9Z329), sequence (Q9Z329 whole entry): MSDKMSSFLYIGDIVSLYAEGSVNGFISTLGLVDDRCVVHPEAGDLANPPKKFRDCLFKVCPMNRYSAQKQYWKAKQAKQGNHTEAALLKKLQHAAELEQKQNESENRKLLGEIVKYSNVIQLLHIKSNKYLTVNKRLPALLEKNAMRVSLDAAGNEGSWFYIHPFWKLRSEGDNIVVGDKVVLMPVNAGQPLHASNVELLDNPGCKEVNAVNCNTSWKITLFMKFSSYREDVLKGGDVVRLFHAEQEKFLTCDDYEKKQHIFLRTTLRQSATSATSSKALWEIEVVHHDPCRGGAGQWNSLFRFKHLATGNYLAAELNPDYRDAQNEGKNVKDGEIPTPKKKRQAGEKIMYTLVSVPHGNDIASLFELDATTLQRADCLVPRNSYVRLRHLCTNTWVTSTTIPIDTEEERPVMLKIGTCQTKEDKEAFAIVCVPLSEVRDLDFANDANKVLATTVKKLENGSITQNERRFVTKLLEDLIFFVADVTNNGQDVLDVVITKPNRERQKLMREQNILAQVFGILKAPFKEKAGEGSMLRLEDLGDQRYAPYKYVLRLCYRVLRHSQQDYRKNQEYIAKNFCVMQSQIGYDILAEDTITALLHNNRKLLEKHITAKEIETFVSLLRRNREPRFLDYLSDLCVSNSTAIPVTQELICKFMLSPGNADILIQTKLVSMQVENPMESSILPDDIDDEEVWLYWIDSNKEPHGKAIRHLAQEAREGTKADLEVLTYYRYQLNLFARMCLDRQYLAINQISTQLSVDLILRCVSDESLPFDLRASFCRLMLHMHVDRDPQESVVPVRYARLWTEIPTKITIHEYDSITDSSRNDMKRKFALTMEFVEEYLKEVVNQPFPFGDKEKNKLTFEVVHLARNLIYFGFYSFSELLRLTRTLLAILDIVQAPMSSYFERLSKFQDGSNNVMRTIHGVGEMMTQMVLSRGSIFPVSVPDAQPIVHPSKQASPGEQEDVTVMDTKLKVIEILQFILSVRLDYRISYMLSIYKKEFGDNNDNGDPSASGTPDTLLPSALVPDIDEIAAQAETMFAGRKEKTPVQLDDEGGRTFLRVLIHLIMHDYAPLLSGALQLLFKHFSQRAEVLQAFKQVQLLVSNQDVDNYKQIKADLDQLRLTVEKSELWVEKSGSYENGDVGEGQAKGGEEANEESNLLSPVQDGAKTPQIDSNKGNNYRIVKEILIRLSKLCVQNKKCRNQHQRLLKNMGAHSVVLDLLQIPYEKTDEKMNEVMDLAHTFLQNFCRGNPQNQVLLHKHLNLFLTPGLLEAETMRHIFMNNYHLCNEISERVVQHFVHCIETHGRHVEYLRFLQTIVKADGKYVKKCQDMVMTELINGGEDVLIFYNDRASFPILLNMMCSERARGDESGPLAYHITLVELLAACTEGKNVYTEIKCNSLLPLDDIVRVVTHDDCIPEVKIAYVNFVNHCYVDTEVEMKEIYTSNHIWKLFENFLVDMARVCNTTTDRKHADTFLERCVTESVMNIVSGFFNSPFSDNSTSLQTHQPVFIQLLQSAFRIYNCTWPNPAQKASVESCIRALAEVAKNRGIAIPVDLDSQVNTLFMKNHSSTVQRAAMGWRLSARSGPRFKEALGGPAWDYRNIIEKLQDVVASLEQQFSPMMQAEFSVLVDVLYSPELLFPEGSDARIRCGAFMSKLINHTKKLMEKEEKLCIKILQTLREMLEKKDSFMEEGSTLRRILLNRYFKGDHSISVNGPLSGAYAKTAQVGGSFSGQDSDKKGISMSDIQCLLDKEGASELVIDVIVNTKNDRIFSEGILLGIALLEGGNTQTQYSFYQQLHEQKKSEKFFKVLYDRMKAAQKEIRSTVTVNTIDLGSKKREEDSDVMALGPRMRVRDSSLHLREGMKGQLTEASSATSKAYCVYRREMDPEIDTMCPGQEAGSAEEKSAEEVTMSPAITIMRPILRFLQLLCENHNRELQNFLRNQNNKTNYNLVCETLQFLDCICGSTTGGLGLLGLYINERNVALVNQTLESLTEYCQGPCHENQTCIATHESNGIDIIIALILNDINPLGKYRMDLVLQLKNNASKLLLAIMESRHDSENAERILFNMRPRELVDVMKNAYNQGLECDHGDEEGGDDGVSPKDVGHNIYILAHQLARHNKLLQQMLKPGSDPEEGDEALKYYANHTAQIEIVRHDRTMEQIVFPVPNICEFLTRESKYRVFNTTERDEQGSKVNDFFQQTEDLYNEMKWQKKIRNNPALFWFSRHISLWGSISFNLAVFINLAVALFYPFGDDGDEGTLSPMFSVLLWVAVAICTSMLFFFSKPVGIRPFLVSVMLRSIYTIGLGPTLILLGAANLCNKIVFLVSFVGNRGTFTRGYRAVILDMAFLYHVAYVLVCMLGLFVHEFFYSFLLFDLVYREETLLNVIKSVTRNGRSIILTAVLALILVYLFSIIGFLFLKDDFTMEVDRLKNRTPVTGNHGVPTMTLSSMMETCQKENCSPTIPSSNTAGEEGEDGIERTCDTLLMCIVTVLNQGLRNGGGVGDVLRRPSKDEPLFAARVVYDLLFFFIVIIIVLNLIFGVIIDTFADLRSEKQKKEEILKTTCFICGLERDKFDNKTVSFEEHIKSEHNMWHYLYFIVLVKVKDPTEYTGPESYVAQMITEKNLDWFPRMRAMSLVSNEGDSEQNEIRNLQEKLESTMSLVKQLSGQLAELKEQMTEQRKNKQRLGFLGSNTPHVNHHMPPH

In the case of `O=P(O)(O)O[C@@H]1[C@H](O)[C@H](O)[C@@H](OP(=O)(O)O)[C@H](OP(=O)(O)O)[C@H]1O` [IP3], the EC50 (IP3R3) is reported as 255 ± 9 nM, the EC50 (IP3R2 [1]) is reported as 246 ± 17 nM and the EC50 (IP3R2 [2]) is reported as 74 ± 10 nM.

From publication PMC2857138 (The Journal of Biological Chemistry, 2010)
